{"data": "Results collected from several papers", "PMV": "Plasmepsin V (PMV, Plasmodium falciparum, UniProt Q8I6Z5)", "PADI1": "Protein-arginine deiminase type-1 (PADI1, Homo sapiens, UniProt Q9ULC6)", "note": "Compare with care: the assays were run in different laboratories."}
{"SMILES": "Cc1ccccc1CNC(=O)[C@H]1N(C(=O)[C@@H](O)[C@H](Cc2ccccc2)NC(=O)c2cccc(O)c2C)CSC1(C)C", "target": "PMV", "test": "enzyme activity, inhibitor, fluorescence", "setting": "10 µM", "quantity": "activity vs control", "result": "73%"}
{"SMILES": "C#Cc1n[nH]c2c(-c3cn(C(C)c4ccccn4)c(=O)[nH]c3=O)cc(F)cc12 (stereo not shown)", "target": "Dual specificity tyrosine-phosphorylation-regulated kinase 2 (DYRK2, Homo sapiens, UniProt Q92630)", "test": "enzyme activity, inhibitor", "setting": "1 µM", "quantity": "inhibition", "result": "-7.1%"}
{"SMILES": "Cc1cccc(C)c1OCC(=O)N[C@@H](Cc1ccccc1)[C@H](O)C(=O)N1CSC(C)(C)[C@H]1C(=O)N[C@H]1c2ccccc2C[C@H]1O", "target": "PMV", "test": "enzyme activity, inhibitor, fluorescence", "setting": "10 µM", "quantity": "activity vs control", "result": "77%"}
{"SMILES": "CCOC(=O)[C@H](CCCN=C(N)N)NC(=O)c1ccccc1", "target": "PADI1", "test": "enzyme activity, substrate", "quantity": "Km", "result": "190 µM"}
{"SMILES": "CCN(CC)CCCC[C@H](NC(=O)[C@H](CC(C)C)NC(=O)[C@H](C)NC(=O)[C@H](Cc1ccccc1)NC(=O)c1ccc(C(C)(C)C)cc1)C(=O)N[C@@H](CO)C(=O)OC", "target": "ATPase family AAA domain-containing protein 2, bromodomain (ATAD2, Homo sapiens, UniProt Q6PL18)", "test": "thermal stability, DSF", "setting": "25 µM", "quantity": "ΔTm", "result": "-0.62 °C"}
{"SMILES": "COc1ncccc1-c1cnn2ccc(N3CCN(C(=O)OC(C)C)CC3)nc12", "target": "Serine/threonine-protein kinase 32B (STK32B, Homo sapiens, UniProt Q9NY57)", "test": "binding, competition with immobilised ligand", "setting": "1 µM", "quantity": "remaining binding", "result": "98%"}
{"SMILES": "CC(C)C[C@H](CC(=O)NO)C(=O)N[C@H](C(=O)N[C@@H](C)C(=O)NCCN)C(C)(C)C", "target": "Disintegrin and metalloproteinase domain-containing protein 17 (ADAM17, Homo sapiens, UniProt P78536)", "test": "enzyme activity, inhibitor", "setting": "1 µM", "quantity": "inhibition", "result": "13%"}
{"SMILES": "Cc1nn(C)cc1-c1nc2c(N3CCN(Cc4ccc(Cl)cc4)CC3)c(Cl)cnc2[nH]1", "target": "Activin receptor type-1-like (ACVRL1, Homo sapiens, UniProt P37023)", "test": "binding, competition with immobilised ligand", "setting": "1 µM", "quantity": "remaining binding", "result": "100%"}
{"SMILES": "COC(=O)[C@H](CCCNC(=N)N)NC(=O)c1ccccc1", "target": "PADI1", "test": "enzyme activity, substrate", "quantity": "Km", "result": "370 µM"}
{"SMILES": "Nc1ncc(-c2nc(N3CCOCC3)nc(N3CCOCC3)n2)c(C(F)F)n1", "target": "Phosphatidylinositol 4,5-bisphosphate 3-kinase catalytic subunit alpha isoform (PIK3CA, Homo sapiens, UniProt P42336, H1047L)", "test": "binding, competition with immobilised ligand", "setting": "10 µM", "quantity": "remaining binding", "result": "0%"}
